Measurements taken from ChEMBL document CHEMBL1135904, “Toward an optimal joint recognition of the S1' subsites of endothelin converting enzyme-1 (ECE-1), angiotensin converting enzyme (ACE), and neutral endopeptidase (NEP)” (J Med Chem, 2002).

Assays:
[1] = target: T1, Angiotensin-converting enzyme (Rattus norvegicus, UniProt P47820); experiment: Inhibition of Angiotensin I converting enzyme (ACE) purified from rat testis
T1 sequence (P47820 whole entry): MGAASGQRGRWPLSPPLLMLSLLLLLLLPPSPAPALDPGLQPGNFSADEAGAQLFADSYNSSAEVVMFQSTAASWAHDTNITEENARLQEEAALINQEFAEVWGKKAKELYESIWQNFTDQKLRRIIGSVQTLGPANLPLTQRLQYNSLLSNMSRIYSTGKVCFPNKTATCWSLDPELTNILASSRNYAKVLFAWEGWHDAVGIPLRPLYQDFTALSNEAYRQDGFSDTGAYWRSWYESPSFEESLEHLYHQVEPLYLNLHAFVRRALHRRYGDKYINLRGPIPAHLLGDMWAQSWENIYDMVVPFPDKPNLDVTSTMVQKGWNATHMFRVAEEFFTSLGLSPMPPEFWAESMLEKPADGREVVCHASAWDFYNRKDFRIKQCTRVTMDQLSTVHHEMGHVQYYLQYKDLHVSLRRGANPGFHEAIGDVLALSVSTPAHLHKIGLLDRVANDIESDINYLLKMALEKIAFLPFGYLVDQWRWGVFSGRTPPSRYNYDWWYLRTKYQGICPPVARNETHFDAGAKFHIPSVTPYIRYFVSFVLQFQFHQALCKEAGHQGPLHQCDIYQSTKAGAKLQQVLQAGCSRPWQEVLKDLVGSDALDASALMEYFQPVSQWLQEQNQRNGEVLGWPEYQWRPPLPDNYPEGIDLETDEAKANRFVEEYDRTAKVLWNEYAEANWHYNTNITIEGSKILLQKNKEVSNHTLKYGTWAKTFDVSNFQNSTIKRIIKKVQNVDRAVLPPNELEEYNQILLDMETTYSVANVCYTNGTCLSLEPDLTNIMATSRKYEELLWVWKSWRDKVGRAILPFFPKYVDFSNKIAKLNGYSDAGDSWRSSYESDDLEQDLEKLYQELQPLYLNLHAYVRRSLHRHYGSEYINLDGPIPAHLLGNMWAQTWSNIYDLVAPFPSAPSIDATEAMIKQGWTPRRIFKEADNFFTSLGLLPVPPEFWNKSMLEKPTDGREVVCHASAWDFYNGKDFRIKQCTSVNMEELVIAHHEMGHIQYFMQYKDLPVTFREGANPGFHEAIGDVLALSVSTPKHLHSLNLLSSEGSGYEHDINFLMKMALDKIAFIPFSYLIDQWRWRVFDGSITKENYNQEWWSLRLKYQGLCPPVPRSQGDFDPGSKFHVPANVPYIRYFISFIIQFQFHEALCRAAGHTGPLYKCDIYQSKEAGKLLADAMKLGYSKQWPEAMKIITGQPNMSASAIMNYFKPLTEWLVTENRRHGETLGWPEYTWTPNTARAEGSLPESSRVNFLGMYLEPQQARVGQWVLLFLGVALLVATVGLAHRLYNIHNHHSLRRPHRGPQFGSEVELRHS
Outline: (§1)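 ACE purified from rat testis, final 0.02 pmol/100 µL, preincubated 10 min at 37 °C with or without various inhibitor concentrations in 50 mM Tris/HCl/NaCl 1% pH 7.4. Then 50 µM N-Cbz-Phe-His-Leu (Km 50 µM) added for 30 min. Stopped with 2 N NaOH and diluted with water. Released His-Leu measured fluorometrically.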

[2] = target: T2, Neprilysin (Oryctolagus cuniculus, UniProt P08049); experiment: Inhibition of neutral endopeptidase (NEP) isolated from rabbit kidney
T2 sequence (P08049 whole entry): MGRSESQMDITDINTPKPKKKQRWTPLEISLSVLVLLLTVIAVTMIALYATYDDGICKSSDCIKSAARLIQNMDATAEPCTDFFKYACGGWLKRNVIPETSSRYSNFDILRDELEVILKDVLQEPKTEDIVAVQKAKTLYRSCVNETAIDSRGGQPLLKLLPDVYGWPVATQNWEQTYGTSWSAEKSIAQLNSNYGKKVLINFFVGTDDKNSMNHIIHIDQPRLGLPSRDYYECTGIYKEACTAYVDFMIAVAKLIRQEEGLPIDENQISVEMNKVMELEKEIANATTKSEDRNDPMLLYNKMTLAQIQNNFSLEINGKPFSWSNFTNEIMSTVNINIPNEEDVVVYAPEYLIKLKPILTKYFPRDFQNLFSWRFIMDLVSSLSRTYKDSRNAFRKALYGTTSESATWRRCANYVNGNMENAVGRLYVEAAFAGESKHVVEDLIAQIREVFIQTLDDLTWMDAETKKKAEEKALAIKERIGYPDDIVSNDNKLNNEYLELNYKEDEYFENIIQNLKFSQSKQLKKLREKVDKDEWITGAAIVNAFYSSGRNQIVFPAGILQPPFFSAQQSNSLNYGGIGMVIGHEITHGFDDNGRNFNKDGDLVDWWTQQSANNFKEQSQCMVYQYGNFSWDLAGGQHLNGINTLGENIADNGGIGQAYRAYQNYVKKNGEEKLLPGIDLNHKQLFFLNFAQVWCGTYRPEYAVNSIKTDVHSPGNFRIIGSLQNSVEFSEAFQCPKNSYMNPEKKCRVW
Outline: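 Rabbit kidney NEP purified to homogeneity, final 250 ng/mL, preincubated 10 min at 37 °C with or without rising inhibitor concentrations in 50 mM Tris-HCl pH 7.4. Then 50 µM DGPA (Dansyl-Gly-(p-NO2)Phe-β-Ala; Km 37 µM) added for 1 h. Stopped with DMSO. Fluorescence read at ex 340/em 530 nm.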

[3] = target: T3, Endothelin-converting enzyme 1 (Homo sapiens, UniProt P42892); experiment: Inhibition activity towards human recombinant Endothelin-converting enzyme 1 (hECE-1c) expressed in Cos-7 cells; format: cell-based
T3 sequence (P42892 whole entry): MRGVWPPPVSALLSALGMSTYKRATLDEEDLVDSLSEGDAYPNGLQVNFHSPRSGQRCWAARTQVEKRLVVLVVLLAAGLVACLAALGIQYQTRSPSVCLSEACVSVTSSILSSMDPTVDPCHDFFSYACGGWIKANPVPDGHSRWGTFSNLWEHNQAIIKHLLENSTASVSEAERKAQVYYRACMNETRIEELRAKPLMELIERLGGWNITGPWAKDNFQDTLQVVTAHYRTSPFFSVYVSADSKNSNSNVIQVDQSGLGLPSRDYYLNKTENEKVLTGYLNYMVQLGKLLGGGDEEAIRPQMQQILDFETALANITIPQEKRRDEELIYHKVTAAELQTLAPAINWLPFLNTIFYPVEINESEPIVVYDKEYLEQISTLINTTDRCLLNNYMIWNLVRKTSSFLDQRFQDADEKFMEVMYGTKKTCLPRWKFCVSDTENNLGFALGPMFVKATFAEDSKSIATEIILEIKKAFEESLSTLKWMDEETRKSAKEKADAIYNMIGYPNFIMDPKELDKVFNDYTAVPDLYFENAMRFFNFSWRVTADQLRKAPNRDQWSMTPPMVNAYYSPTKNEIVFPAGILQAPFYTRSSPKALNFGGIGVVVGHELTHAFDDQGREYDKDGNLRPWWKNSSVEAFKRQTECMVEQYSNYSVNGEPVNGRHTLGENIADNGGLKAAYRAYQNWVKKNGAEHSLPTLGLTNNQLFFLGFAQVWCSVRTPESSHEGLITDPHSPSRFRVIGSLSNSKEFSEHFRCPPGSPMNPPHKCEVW
Outline: (§2)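 Recombinant human ECE-1c from Cos-7 cells, 4 µg total protein per well, preincubated 10 min at 37 °C in 50 mM tris-maleate pH 6-8 with or without rising inhibitor concentrations. Reaction started with 20 µM (Pya21-(p-NO2)Phe22)bigET(19-35) (Km 20 µM), run 1 h at 37 °C, stopped by cooling. Fluorescence read at ex 340/em 400 nm.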

[4] = target: T1, Angiotensin-converting enzyme; experiment: Inhibition of Angiotensin I converting enzyme (ACE); outline: as §1
[5] = target: T3, Endothelin-converting enzyme 1; experiment: Inhibition of Endothelin-converting enzyme 1 (ECE); outline: as §2
[6] = target: T2, Neprilysin; experiment: Inhibition of neutral endopeptidase (NEP)
Outline: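 NEP purified from rabbit kidney (final 250 ng/mL) preincubated 10 min at 37 °C with or without increasing inhibitor concentrations in 50 mM Tris-HCl pH 7.4. Reaction stopped after 1 h with DMSO.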

| Structure (SMILES) | Ki [1] | Ki [2] | Ki [3] | Ki [4] | Ki [6] | Ki [5] |
| --- | --- | --- | --- | --- | --- | --- |
| O=C(O)[C@H](Cc1c[nH]c2ccccc12)NC(=O)[C@H](CS)[C@H]1CCc2ccccc21 | 43 nM | 0.7 nM | 26 nM | – | – | – |
| O=P(O)(O)C(CCc1cccc2ccccc12)N[C@@H](Cc1ccc(-c2ccccc2)cc1)c1nnn[nH]1 (stereo not given in full) | – | – | – | > 10000 nM | 2.2 nM | 10.8 nM |
| O=C(O)[C@H](Cc1c[nH]c2ccccc12)NC(=O)[C@H](CS)[C@@H]1CCCc2ccccc21 | 134 nM | 43 nM | 1240 nM | – | – | – |
| C[C@H](c1ccccc1)[C@@H](CS)C(=O)N[C@@H](Cc1c[nH]c2ccccc12)C(=O)O | 290 nM | 5 nM | 580 nM | – | – | – |
| CC(c1cccc2ccccc12)C(CS)C(=O)NC(Cc1c[nH]c2ccccc12)C(=O)O (stereo not given) | 79 nM | 51 nM | 600 nM | – | – | – |
| C[C@H](c1ccc(-c2ccccc2)cc1)[C@@H](CS)C(=O)N[C@@H](Cc1c[nH]c2ccccc12)C(=O)O | 330 nM | 5 nM | 190 nM | – | – | – |
| O=C(O)C(Cc1c[nH]c2ccccc12)NC(=O)C(CS)C1CCCc2ccccc21 (stereo not given) | 18 nM | 4.5 nM | 300 nM | – | – | – |
| O=C(O)C(Cc1c[nH]c2ccccc12)NC(=O)C(CS)c1ccc(-c2ccccc2)cc1 (stereo not given) | 77 nM | 135 nM | 4150 nM | – | – | – |
| O=C(O)C(Cc1c[nH]c2ccccc12)NC(=O)C(CS)C(c1ccccc1)c1ccccc1 (stereo not given) | – | – | – | 250 nM | 140 nM | > 10000 nM |
| C[C@@H](c1ccc(-c2ccccc2)cc1)[C@@H](CS)C(=O)N[C@@H](Cc1c[nH]c2ccccc12)C(=O)O | 130 nM | 1.5 nM | 135 nM | – | – | – |
| C[C@@H](c1ccccc1)[C@H](CS)C(=O)N[C@@H](Cc1c[nH]c2ccccc12)C(=O)O | 15 nM | 2.5 nM | 780 nM | – | – | – |
| C[C@H](CS)C(=O)N1CCC[C@H]1C(=O)O [CAPTOPRIL] | – | – | – | – | > 1000 nM | > 10000 nM |
| O=C(O)CNC(=O)C(CS)Cc1ccccc1 (stereo not given) [THIORPHAN] | – | – | – | > 100 nM | – | > 10000 nM |

Continued by falling Ki [1], values first:

| Ki [1] | Ki [2] | Ki [3] | Ki [4] | Ki [6] | Structure (SMILES) | Ki [5] |
| --- | --- | --- | --- | --- | --- | --- |
| 170 nM | 27 nM | 680 nM | – | – | O=C(O)[C@H](Cc1c[nH]c2ccccc12)NC(=O)[C@H](CS)[C@@H]1CCc2ccccc21 | – |
| 150 nM | 22 nM | 1560 nM | – | – | O=C(O)C(Cc1c[nH]c2ccccc12)NC(=O)C(CS)c1cccc2ccccc12 (stereo not given) | – |
| 150 nM | 35 nM | 900 nM | – | – | O=C(O)C(Cc1c[nH]c2ccccc12)NC(=O)C(CS)c1cccc(-c2ccccc2)c1 (stereo not given) | – |
| 76 nM | 3 nM | 250 nM | – | – | O=C(O)[C@H](Cc1c[nH]c2ccccc12)NC(=O)[C@H](CS)[C@H]1CCCc2ccccc21 | – |
| 65 nM | 30 nM | 110 nM | – | – | C[C@H](c1ccc(-c2ccccc2)cc1)[C@H](CS)C(=O)N[C@@H](Cc1c[nH]c2ccccc12)C(=O)O | – |
| 62 nM | 4.8 nM | 220 nM | – | – | CC(c1ccc(-c2ccccc2)cc1)C(CS)C(=O)N[C@@H](Cc1c[nH]c2ccccc12)C(=O)O (stereo not given in full) | – |
| 47 nM | 5.4 nM | 980 nM | – | – | CC(c1ccc2ccccc2c1)C(CS)C(=O)NC(Cc1c[nH]c2ccccc12)C(=O)O (stereo not given) | – |
| 41 nM | 10 nM | 1140 nM | – | – | O=C(O)[C@H](Cc1c[nH]c2ccccc12)NC(=O)[C@@H](CS)[C@@H]1CCc2ccccc21 | – |
| 40 nM | 3 nM | 300 nM | – | – | CC(c1ccccc1)C(CS)C(=O)NC(Cc1c[nH]c2ccccc12)C(=O)O (stereo not given) | – |
| 38 nM | 35 nM | 920 nM | – | – | C[C@@H](c1ccc(-c2ccccc2)cc1)[C@H](CS)C(=O)N[C@@H](Cc1c[nH]c2ccccc12)C(=O)O | – |
| 33 nM | 2.4 nM | 200 nM | – | – | C[C@@H](c1ccccc1)[C@@H](CS)C(=O)N[C@@H](Cc1c[nH]c2ccccc12)C(=O)O | – |
| 29 nM | 2.2 nM | 100 nM | – | – | C[C@H](c1ccccc1)[C@H](CS)C(=O)N[C@@H](Cc1c[nH]c2ccccc12)C(=O)O | – |
| 26 nM | 8 nM | 670 nM | – | – | O=C(N[C@@H](Cc1c[nH]c2ccccc12)C(=O)O)C(CS)[C@@H]1CCCc2ccccc21 (stereo not given in full) | – |
| 20 nM | 1.8 nM | 100 nM | – | – | O=C(O)C(Cc1c[nH]c2ccccc12)NC(=O)C(CS)C1CCc2ccccc21 (stereo not given) | – |
| 10 nM | 2.1 nM | 290 nM | – | – | O=C(O)[C@H](Cc1c[nH]c2ccccc12)NC(=O)[C@@H](CS)[C@H]1CCc2ccccc21 | – |
| 10 nM | 3 nM | 190 nM | – | – | O=C(O)[C@H](Cc1c[nH]c2ccccc12)NC(=O)[C@@H](CS)[C@H]1CCCc2ccccc21 | – |
